DSG3 Ab inh – inhibitors of pemphigus antibody binding to DSG3, primary screen, biochemical, bead-based, flow cytometry, scFv-GFP; Desmoglein-3 (Homo sapiens), P32926; DSG3-coupled beads, scFv-anti-DSG3-GFP binding; hits give low values; binding (percent of control), % at 10 µM; hit rate 0.48% among 310,000; AID 588358, 2011;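 active = binding more than 3 SD below its plate's average and above zero; inconclusive = below that plate limit but binding exactly zero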;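 note: hits lower antibody fragment binding to DSG3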
Arr AP2 block – inhibitors of beta-arrestin/AP2 binding, primary screen, biochemical, GPCR trafficking, flow cytometry; FITC-arrestin peptide / GST-AP2 beads; AP2 beta2 appendage carries R879A mutation; hit rate 0.31% among 340,000; inhibition, % at 10 µM; beta-arrestin 1 C-terminal peptide binding to AP2 beta2-adaptin appendage (human);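 active = inhibition above a set limit, near 3 SD of compounds lacking own fluorescence, cut at about 54% in these data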;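 note: plate controls were DMSO wells for no effect and 5 µM unlabelled arrestin peptide for full effect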
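Assay system: GST-AP2 R879A bound to glutathione beads, E. coli-expressed; Medium: PBS with 0.05% Tween 20 and 0.1% BSA; Also added: fluorescein-tagged arrestin peptide at 50 nM final; Timing: 12 min plus 1 h, RT; Measured by: flow cytometry, FL1 (488/535 nm); Evaluation: percent drop in bead-associated FITC signal.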
NALP1 inh – NALP1 inflammasome inhibitors in reconstituted yeast, colorimetric, S. cerevisiae, triplicate retest; S. cerevisiae NALP1/ASC/caspase-1 growth, X-gal OD620, 72 h; inhibition, % at 10 µM; hit rate 0.61% among 280,000; AID 2071, 2009; in the data active = inhibition mostly above about 24%, no sharp cut-off; inactive = mostly below about 32%
NALP3 yeast inh – NALP3 inflammasome inhibitors in reconstituted yeast, primary screen, luminescence, uHTS | hit rate 0.39% among 330,000 | Yeast reconstituted NLRP3/ASC/caspase-1, beta-gal luminescence, 24 h | inhibition, % at 10 µM;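 active = inhibition of 50% or more; inactive = inhibition below 50%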;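 note: plate controls were induced DMSO wells for no effect and uninduced yeast grown without galactose for full effect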
ALR inh – inhibitors of human ALR sulfhydryl oxidase, primary screen, biochemical, H2O2 detection, HRP-luminol luminescence, single point; purified ALR, DTT oxidation; inhibition, % (concentration not given with the values); hit rate 3.8% among 290,000;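 active = mean replicate inhibition above about 79%, with every replicate also reaching it, limit read from the data; inconclusive = only one of the two criteria met; inactive = mean below limit and not every replicate reaching it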
Target sequence (P55789 whole entry, looked up): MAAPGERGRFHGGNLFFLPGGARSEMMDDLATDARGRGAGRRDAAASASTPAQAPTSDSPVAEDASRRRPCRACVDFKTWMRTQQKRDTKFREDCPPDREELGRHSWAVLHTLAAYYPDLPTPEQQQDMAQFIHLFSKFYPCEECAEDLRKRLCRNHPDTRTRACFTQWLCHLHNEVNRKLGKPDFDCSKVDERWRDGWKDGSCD
PolyA inh – polyadenylation inhibitors in yeast reporter cells, primary screen, luminescence, S. cerevisiae; S. cerevisiae SKY197-pL101 polyadenylation reporter, beta-gal luminescence; efflux-impaired pdr1/pdr3 knockout yeast; score 100 = 6 SD above DMSO; activity score, % at 12 µM; hit rate 0.02% among 300,000; AID 1875, 2009;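 active = lowest replicate activity score at least 50, where 100 means six control SD above control mean; inconclusive = lowest score under 50 but half or more replicates reach 50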;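 note: yeast exposed to compound for 9 h at 30 °C; higher score means more reporter readthrough which indicates perturbed polyadenylation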
* marks the source's active call; other numbers are inactive results; ? = inconclusive; · = no result shown. Hits are enriched below; roughly 4.6% of the tested compounds scored in any of these assays.

SMILES	DSG3 Ab inh	Arr AP2 block	NALP1 inh	NALP3 yeast inh	ALR inh	PolyA inh
CCCN=C(C)c1c(-c2ccccc2)[nH]n(-c2nc3ccccc3s2)c1=O	102	-2	21	13	37	-1
O=[N+]([O-])c1ccc(O)c(/C=N/Nc2ccccn2)c1	100	19	12	·	·	-75
COc1cc(CC(=O)OCC(=O)N(C)C2CCCCC2)cc(OC)c1OC	·	3	·	-18	4	·
O=C(COC(=O)Cn1cc(C(F)(F)F)ccc1=O)NCc1ccccc1	98	-9	·	17	·	·
S=c1[nH]nc(-c2ccc(Cl)cc2Cl)n1-c1ccc(Cl)cc1	118	8	-1	16	94*	-17
COc1ccc(S(=O)(=O)N2CCN(CC(=O)Nc3ccccc3OC)CC2)cc1	75*	1	47	18	6	-10
S=c1[nH]nc(CSc2nc3ccccc3s2)o1	101	4	-5	15	99*	-8
Cc1ccc(S(=O)(=O)Nc2ccccc2F)cc1C(=O)NNC(=O)c1ccccc1O	97	-8	·	10	6	3
C=CCNC(=O)c1onc(CSc2ccccc2C)c1C(=O)O	103	5	0	-6	46	1
CC(=O)NS(=O)(=O)c1ccc(NC(=O)c2cc(-c3ccc(C)c(C)c3)nc3ccccc23)cc1	109	6	22	29	97*	4
CCc1cc(-c2n[nH]c(=S)n2N)n(C)n1	114	11	3	14	95*	11
CSc1ccc(S(=O)(=O)N2CCC(C(=O)NC3CC3)CC2)cc1	129	-4	0	9	-6	4
Cc1cc(Cl)c(OCCCn2ccnc2)c(Br)c1	99	-13	50*	10	-3	3
c1ccc(-n2nnc(-c3nccs3)n2)cc1	101	-11	·	13	94*	0
O=C(CSc1nnc(-c2ccc(F)cc2)c2ccccc12)Nc1cccc(Cl)c1	91	47	32	13	-9	13
CCc1nn(C)c(-c2n[nH]c(=S)n2N)c1Cl	107	14	9	9	91*	7
O=C(Nc1ccc(N2CCOCC2)cc1)c1ccncc1	98	-6	0	5	-6	-3
CC(=O)/C(=N/Nc1cccc(C)c1)N1CCOCC1	104	-1	6	-10	99*	-19
Cc1[nH]nc(-c2ccc(O)cc2O)c1Oc1ccccc1	98	10	11	-3	98*	11
O=C(O)C[C@H](O)C[C@H](O)/C=C/c1c(C2CC2)nc2ccccc2c1-c1ccc(F)cc1	·	·	·	·	·	-6
COc1ccc(CCNC(=O)CSc2nc3[nH]ncc3c(=O)n2-c2ccc(Cl)cc2Cl)cc1OC	99	-3	19	5	6	-5
CCCn1c2ccccc2c2nnc(SCCN3CCOCC3)nc21	96	10	9	-12	96*	11
C=CCNc1nc(-c2cccc(OC)c2O)nc2ccccc12	92*	8	-15	23	0	-39
CC1C(=O)N(Cc2cn(CCC3OCCCO3)nn2)CCS(=O)(=O)N1Cc1ccc(-c2ccc(Cl)c(Cl)c2)cc1 (stereo not given)	104	·	·	·	·	·
CCN(CCCNC(=O)C1CCN(S(=O)(=O)CC)CC1)c1cccc(C)c1	99	9	-32	-6	99*	-13
SMILES	DSG3 Ab inh	Arr AP2 block	NALP1 inh	NALP3 yeast inh	ALR inh	PolyA inh
c1ccc(NNC2=NCCS2)cc1	107	34	5	21	91*	-9
CN(CC(=O)Nc1ccc(N2CCOCC2)cc1)C(=O)CCNC(=O)c1ccc(Br)cc1	115	18	·	21	96*	-12
O=C(CCl)NC(=O)NC12CC3CC(CC(C3)C1)C2	102	5	82	·	86*	-3
COc1cccc(CNC(C)C(=O)Nc2ccc3c(c2)OCCO3)c1 (stereo not given)	112	0	-8	3	0	-6
CC1C/C(=N/Nc2nc3ccccc3[nH]2)CC(C)(C)C1 (stereo not given)	103	-1	37	4	99*	-3
Cc1ccc(NC(=O)Cc2nnc(SCC(=O)NC3CCCC3)n2C)cc1C	108	-12	16	30	·	6
Cc1ccc(CNC(=O)CS(=O)Cc2nc(-c3cccs3)oc2C)cc1 (stereo not given)	95	0	-3	13	99*	14
CC1CCN(CC(O)CN2c3ccccc3Sc3ccccc32)CC1 (stereo not given)	100	-9	17	22	?	21
COc1ccc(/C=C2\CCCC(C(=O)C(F)(F)F)=C2O)cc1	98	28	31	0	20	-14
Cc1nc2ccccn2c(=O)c1NC(=O)c1ccc2c(c1)OCO2	104	·	·	·	·	·
O=C(O)C(C=C(Cl)Cl)N1CCOCC1 (stereo not given)	91	48	·	·	·	·
O=C(NCc1cccnc1)C1CC(c2ccccc2O)=NO1 (stereo not given)	94	4	-2	15	22	-7
COc1cc(/C=N/NC(=O)c2nnn(-c3nonc3N)c2C(C)C)ccc1O	86	19	-22	-12	99*	-20
Cc1ccc(C(=O)CSC2=C(C#N)C(c3ccco3)CC(=O)N2)c(C)c1 (stereo not given)	·	-5	3	13	92*	4
OC(CSc1ccccc1Cl)CN1CCN(c2ccccc2F)CC1 (stereo not given)	102	-2	44	24	-17	-25
O=C(Nc1ccc(F)cc1)c1cccc2c1C(=O)N(CC1CCCO1)C2 (stereo not given)	100	3	-6	27	-6	-12
O=C(NNc1ccc(-c2csnn2)cc1)c1ccccc1C(F)(F)F	·	-3	-2	4	98*	-9
C[C@H](CO)N1C[C@H](C)[C@@H](CN(C)C(=O)Nc2ccc(F)cc2)Oc2ncc(-c3ccc(F)cc3)cc2C1=O	98	·	·	·	·	·
S=c1nc(-c2cc(Cl)cc(Cl)c2)[nH][nH]1	·	32	11	15	98*	-1
CCOc1ccccc1NC(=O)c1ccc(S(=O)(=O)N(C)C)cc1	99	2	41*	17	0	34
COc1ccc(CN2C(=NC(=O)C3CC3)SC3CS(=O)(=O)CC32)cc1OC (stereo not given)	106	10	14	6	2	17
CCOc1cc(CN2CCN(CCOCCO)CC2)ccc1OC	98	3	2	20	-10	-10

Screening results from PubChem.
